Source: ChEMBL document CHEMBL3407498, “Design, synthesis and 3D-QSAR studies of novel 1,4-dihydropyridines as TGFβ/Smad inhibitors” (Eur J Med Chem, 2015)

How the values were obtained:
[1] = Inhibition of TGFbeta/Smad in TGFbeta-2/activin A-stimulated HEK293 cells preincubated for 2 hrs before stimulation measured after 20 to 22 hrs by firefly/renilla luciferase reporter assay; assay type: cell-based; conditions: Homo sapiens
Method in brief: (§1)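 HEK293T cells co-transfected with SBE-4 firefly luciferase and TK-driven renilla luciferase plasmids, replated after 12-14 h, rested 2 h, then given compound, DMSO and TGFβ-2 or Activin A (10 ng/mL). Firefly and renilla signals read after 20-22 h by dual luciferase kit. Triplicate wells; data normalized to DMSO (0% inhibition), mean ± SD of 2-4 independent experiments.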

[2] = system: HEK293; assay: Inhibition of TGFbeta/Smad in TGFbeta-2/activin A-stimulated HEK293 cells preincubated at 2.5 uM for 2 hrs before stimulation measured after 20 to 22 hrs by firefly/renilla luciferase reporter assay; assay type: cell-based; conditions: Homo sapiens; method in brief: as §1

Row | Compound | IC50 [1] [nM] | inhibition [2] [%]
1 | CCOC(=O)C1=C(C)NC2=C(C(=O)CC(C)(C)C2)C1c1ccc(-c2ccc(Cl)cc2)cc1 (stereo not drawn) | 760 | 91
2 | CCCCCCCCCCCCOC(=O)C1=C(C)NC2=C(C(=O)CC(C)(C)C2)C1c1ccc(-c2ccccc2)cc1 (stereo not drawn) |  | 0
3 | CCOC(=O)C1=C(C)NC2=C(C(=O)CC(C)(C)C2)C1c1ccc(-c2ccc(S(C)(=O)=O)cc2)cc1 (stereo not drawn) | 2760 | 44
4 | CCOC(=O)C1=C(C)NC2=C(C(=O)CC(C)(C)C2)C1c1ccc(-c2ccc(OC(F)(F)F)cc2)cc1 (stereo not drawn) | 480 | 95
5 | CCCNCC1=C(C(=O)OCC)C(c2ccc(-c3ccccc3)cc2)C2=C(CC(C)(C)CC2=O)N1 (stereo not drawn) | 1600 | 57
6 | CCCC(=O)C1=C(C)NC2=C(C(=O)CC(C)(C)C2)C1c1ccc(-c2ccccc2)cc1 (stereo not drawn) | 500 | 84
7 | COC(=O)C1=C(C(=O)O)NC2=C(C(=O)CC(C)(C)C2)C1c1ccc(-c2ccccc2)cc1 (stereo not drawn) |  | 4
8 | CC1=C(C(=O)OC2CCCC2)C(c2ccc(-c3ccccc3)cc2)C2=C(CC(C)(C)CC2=O)N1 (stereo not drawn) | 1110 | 77
9 | CC1(C)CC(=O)C2=C(C1)NC1=C(C(=O)N(Cc3ccccc3)C1)C2c1ccc(-c2ccccc2)cc1 (stereo not drawn) | 870 | 82
10 | CC1(C)CC(=O)C2=C(C1)NC1=C(C(=O)c3ccccc31)C2c1ccc(-c2ccccc2)cc1 (stereo not drawn) | 1260 | 70
11 | C=CCOC(=O)C1=C(C)NC2=C(C(=O)CC(C)(C)C2)C1c1ccc(-c2ccccc2)cc1 (stereo not drawn) | 620 | 91
12 | CCOC(=O)C1=C(C)NC2=C(C(=O)CC(C)(C)C2)C1c1ccc(-c2ccc(N(C)C)cc2)cc1 (stereo not drawn) | 330 | 95
13 | CCCOCCOC(=O)C1=C(C)NC2=C(C(=O)CC(C)(C)C2)C1c1ccc(-c2ccccc2)cc1 (stereo not drawn) |  | 0
14 | CCNC(=O)C1=C(C)NC2=C(C(=O)CC(C)(C)C2)C1c1ccc(-c2ccccc2)cc1 (stereo not drawn) |  | 31
15 | CC1(C)CC(=O)C2=C(C1)NC1=C(C(=O)OC1)C2c1ccc(-c2ccccc2)cc1 (stereo not drawn) | 4300 | 37
16 | COC(=O)C1=C(C)NC2=C(C(=O)CC(C)C2)C1c1ccc(-c2ccccc2)cc1 (stereo not drawn) |  | 21
17 | CCCCC(=O)C1=C(C)NC2=C(C(=O)CC(C)(C)C2)C1c1ccc(-c2ccccc2)cc1 (stereo not drawn) | 560 | 80
18 | CCOC(=O)C1=C(N)NC2=C(C(=O)CC(C)(C)C2)C1c1ccc(C(C)(C)C)cc1 (stereo not drawn) | 510 | 89
19 | CCOC(=O)C1=C(C)NC2=C(C(=O)CC(C)(C)C2)C1c1ccc(-c2ccc(F)cc2)cc1 (stereo not drawn) | 1230 | 74
20 | CC1(C)CC(=O)C2=C(C1)NC1=C(C(=O)CC(C)(C)C1)C2c1ccccc1 |  | 21
21 | C#Cc1ccc(C2C(C(=O)OCC)=C(C)NC3=C2C(=O)CC(C)(C)C3)cc1 (stereo not drawn) | 1710 | 59
22 | CCNCC1=C(C(=O)OCC)C(c2ccc(-c3ccccc3)cc2)C2=C(CC(C)(C)CC2=O)N1 (stereo not drawn) | 3440 | 64
23 | CCOC(=O)C1=C(C)NC2=C(C(=O)CC(C)(C)C2)C1c1ccc(-c2ccc(C#N)cc2)cc1 (stereo not drawn) | 1790 | 52
24 | COC(=O)C1=C(C(=O)OC)C(c2ccc(-c3ccccc3)cc2)C2=C(CC(C)(C)CC2=O)N1 (stereo not drawn) | 2010 | 46
25 | CC1=C(C(=O)OCC(C)C)C(c2ccc(-c3ccccc3)cc2)C2=C(CC(C)(C)CC2=O)N1 (stereo not drawn) | 420 | 
26 | CCOC(=O)C1=C(COC)NC2=C(C(=O)CC(C)(C)C2)C1c1ccc(-c2ccccc2)cc1 (stereo not drawn) | 1890 | 78
27 | CCOC(=O)C1=C(C)NC2=C(C(=O)CC(C)(C)C2)C1c1ccc(-c2ccc(OC)cc2)cc1 (stereo not drawn) | 420 | 93

Row | Compound | IC50 [1] [nM] | inhibition [2] [%]
28 | CCN(CC)CCN1C2=C(C(=O)CC(C)(C)C2)C(c2ccccc2)C2=C1CC(C)(C)CC2=O |  | 12
29 | CCOC(=O)C1=C(C)NC2=C(C(=O)CC(C)(C)C2)C1c1ccccc1 (stereo not drawn) |  | 2
30 | CCOC(=O)C1=C(C(=O)O)NC2=C(C(=O)CC(C)(C)C2)C1c1ccc(-c2ccccc2)cc1 (stereo not drawn) |  | 0
31 | CCOC(=O)C1=C(C)NC2=C(C(=O)CC(C)(C)C2)C1c1ccc(-c2ccccc2)cc1 (stereo not drawn) | 850 | 83
32 | CCOC(=O)C1=C(C)NC2=C(C(=O)CC(C)(C)C2)C1c1ccc(-c2ccc(O)cc2)cc1 (stereo not drawn) | 730 | 74
33 | CC1=C(C(=O)NCc2ccccc2)C(c2ccc(-c3ccccc3)cc2)C2=C(CC(C)(C)CC2=O)N1 (stereo not drawn) | 5190 | 32
34 | CC1(C)CC(=O)C2=C(C1)NC1=C(C(=O)c3ccccc31)C2c1ccccc1 (stereo not drawn) |  | 11
35 | CCC(=O)C1=C(CC)NC2=C(C(=O)CC(C)(C)C2)C1c1ccc(-c2ccccc2)cc1 (stereo not drawn) | 1630 | 62
36 | CCOC(=O)C1=C(C)NC2=C(C(=O)CC(C)(C)C2)C1c1ccc(O)c(OC)c1 (stereo not drawn) |  | 8
37 | CCOC(=O)C1=C(C)NC2=C(C(=O)CC(C)(C)C2)C1c1ccc(C(C)(C)C)cc1 (stereo not drawn) |  | 90
38 | CCOC(=O)C1=C(C)NC2=C(C(=O)CC(C)(C)C2)C1c1ccc(-c2ccc(C(F)(F)F)cc2)cc1 (stereo not drawn) | 970 | 88
39 | CC1=C(C(=O)OC(C)C)C(c2ccc(-c3ccccc3)cc2)C2=C(CC(C)(C)CC2=O)N1 (stereo not drawn) | 660 | 85
40 | CCOC(=O)C1=C(C)NC2=C(C(=O)CC(C)(C)C2)C1c1ccccc1OC(F)(F)F (stereo not drawn) |  | 9
41 | CC1=C(C#N)C(c2ccc(-c3ccccc3)cc2)C2=C(CC(C)(C)CC2=O)N1 (stereo not drawn) | 2950 | 44
42 | CCCOC(=O)C1=C(C)NC2=C(C(=O)CC(C)(C)C2)C1c1ccc(-c2ccccc2)cc1 (stereo not drawn) | 490 | 93
43 | CCOC(=O)C1=C(C(=O)OCC)C(c2ccc(-c3ccccc3)cc2)C2=C(CC(C)(C)CC2=O)N1 (stereo not drawn) | 1800 | 56
44 | CCOC(=O)C1=C(C)NC2=C(C(=O)CC(C)(C)C2)C1c1cc(OC)c(OC)c(OC)c1 (stereo not drawn) |  | 5
45 | CCOC(=O)C1=C(C)NC2=C(C(=O)CC(C)(C)C2)C1c1ccc(-c2ccncc2)cc1 (stereo not drawn) | 6140 | 27
46 | CCN1CC2=C(C1=O)C(c1ccc(-c3ccccc3)cc1)C1=C(CC(C)(C)CC1=O)N2 (stereo not drawn) | 5030 | 25
47 | CCOC(=O)C1=C(C)NC2=C(C(=O)CC(C)(C)C2)C1c1ccc(-c2ccc(C)cc2)cc1 (stereo not drawn) | 350 | 94
48 | CCOC(=O)C1=C(C)NC2=C(C(=O)CC(C)(C)C2)C1c1ccc(-c2ccc(Br)cc2)cc1 (stereo not drawn) | 460 | 94
49 | CCOC(=O)C1=C(C)NC2=C(C(=O)NCC2)C1c1ccc(-c2ccccc2)cc1 (stereo not drawn) |  | 21
50 | CCOCCOC(=O)C1=C(C)NC(C)=C(C(=O)OCCOCC)C1c1ccccc1OC(F)(F)F |  | 4
51 | CC1(C)CC(=O)C2=C(C1)NC1=C(C(=O)NC1)C2c1ccc(-c2ccccc2)cc1 (stereo not drawn) |  | 28
52 | CC1=C(C(=O)OC(C)(C)C)C(c2ccc(-c3ccccc3)cc2)C2=C(CC(C)(C)CC2=O)N1 (stereo not drawn) | 670 | 84
53 | CCOC(=O)C1=C(N)NC2=C(C(=O)CC(C)(C)C2)C1c1ccc(-c2ccccc2)cc1 (stereo not drawn) | 1330 | 61
